Source: PubChem
CSN inh: inhibitors of CSN-mediated cullin deneddylation, primary screen, biochemical, fluorescence polarization, uHTS; COP9 signalosome complex subunit 5 (Homo sapiens), Q92905; Purified CSN, SCF-Nedd8-OG deneddylation; 360,000 compounds, 0.38% hits; inhibition, % at 12.5 µM; AID 651999, 2013;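 active = pattern-corrected inhibition above about 35%, with an unprinted fluorescence ratio check between 0.5 and 1.5, limit read from the data, passing the limit was not always enough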
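assay system = purified human Csn5 enzyme expressed in HEK293T cells | amount = 0.24 nM enzyme | buffer or medium = Tris/NaCl/DTT buffer, pH 7.5 | reagent = 10 nM SCFSkp2-Nedd8OG | compound = one concentration, 12.5 µM, 0.25% DMSO | times = 90 min reaction at room temperature | signal = FP | read-out basis = % inhibition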
TPT1 inh: Candida albicans TPT1 enzyme inhibitors, primary screen, biochemical, fluorescence polarization; tRNA 2'-phosphotransferase TPT1 (Candida albicans SC5314); recombinant caTPT1, FP RNA substrate dephosphorylation; inhibition, % at 5 µM; 300,000 compounds, 0.81% hits; AID 1962, 2009;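 active = inhibition above the mean of all tested compounds plus 3 SD, set per screening campaign, cut at about 24% in these data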
Rev-erbA mod: modulators of Rev-erb alpha DNA binding, primary screen, biochemical, FITC-DNA, fluorescence polarization, uHTS | Nuclear receptor subfamily 1 group D member 1 (Homo sapiens), P20393 | Rev-erbα–FITC-DNA binding, 90 min | activity, % at 10 µM | 370,000 compounds, 0.79% hits | AID 1259318, 2017;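 active = activity above about 14%, limit read from the data; passing the limit was not always enough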
HNF4A DNA FP: change in binding of human HNF4A to DNA, primary screen, biochemical, fluorescence polarization, FITC-DNA | Hepatocyte nuclear factor 4-alpha (Homo sapiens), P41235 | 1 h | activity change, % at 10 µM | 360,000 compounds, 0.3% hits | AID 1224865, 2016; in the data active = activity change above about 30%, passing the limit was not always enough
Target sequence (P41235 whole entry, looked up): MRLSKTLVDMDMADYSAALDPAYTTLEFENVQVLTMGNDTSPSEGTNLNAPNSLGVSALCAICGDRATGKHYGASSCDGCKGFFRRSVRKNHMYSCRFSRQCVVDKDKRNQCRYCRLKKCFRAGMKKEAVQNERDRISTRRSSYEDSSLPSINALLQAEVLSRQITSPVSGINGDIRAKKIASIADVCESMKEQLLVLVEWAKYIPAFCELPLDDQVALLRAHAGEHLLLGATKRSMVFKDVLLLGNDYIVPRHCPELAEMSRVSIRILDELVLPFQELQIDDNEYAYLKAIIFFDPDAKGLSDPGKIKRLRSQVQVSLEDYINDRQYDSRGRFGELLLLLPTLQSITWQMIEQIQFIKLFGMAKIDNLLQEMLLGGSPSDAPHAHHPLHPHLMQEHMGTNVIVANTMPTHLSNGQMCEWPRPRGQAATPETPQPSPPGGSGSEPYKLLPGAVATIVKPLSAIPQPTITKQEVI
NR1D1 mod conf: modulators of Rev-erb alpha DNA binding, confirmation, biochemical, FITC-DNA, fluorescence polarization, single point; shares compounds with Rev-erbA mod; 90 min; activation, % at 25 µM; 3,000 compounds, 61% hits; AID 1259319, 2017;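 active = activation at or above a set limit, or at least 3 SD above the negative control mean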
RORg counter: modulation of RORgamma DNA binding, dose response, counter-screen for Rev-erb alpha modulator project, biochemical, fluorescence polarization, FITC-DNA; shares compounds with Rev-erbA mod; IC50, µM; 910 compounds, 8% hits; purified RORgamma protein-FITC-DNA binding;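 active = Compounds whose fitted half-maximal concentration for disrupting protein-DNA binding is below 10 micromolar; the record names Rev-erb in its text, so the target is in doubt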
Of the large screens only hits and unclear results are named; the others gave an inactive call (follow-up assays come after a bar, where shown); ! = a repeat was not active. Only some compounds are listed: those with a hit (about 1.7% of all), similar ones and a draw of the others.

COc1ccccc1NC(=O)c1sc(NC(=O)c2ccco2)c(C#N)c1C	Rev-erbA mod 104 | NR1D1 mod conf 47 | RORg counter inactive
S=c1[nH]nc(-c2n[nH]c3c2CCC3)n1N=Cc1ccc(Br)s1	none (no result: CSN inh, TPT1 inh, HNF4A DNA FP)
Cc1cc(C)c(NC(=O)COc2ccccc2C(=O)Nc2ccc3c(c2)oc2ccccc23)c(C)c1	Rev-erbA mod 32 | NR1D1 mod conf 37 | RORg counter inactive
CCN1C(=O)[C@H]2[C@@H](c3ccc(-c4cc(C(C)=O)cs4)cc3)N3CCC[C@@]3(C(=O)OC)[C@H]2C1=O	none
CC(NC(=O)c1ccc(N(C)C)cc1)C1CC2CCC1C2 (centres undefined)	Rev-erbA mod 31 (no result: TPT1 inh) | NR1D1 mod conf 18
N#C/C(=C/c1ccccc1)C(=O)NCc1ccccc1	none
O=C(OC12CCCN(C1)/C(=C/c1cccc(Cl)c1)C2)C1CCCCC1 (centres undefined)	none (no result: CSN inh, TPT1 inh, HNF4A DNA FP)
Nc1sc(Cc2ccccc2)cc1C(=O)c1c(-c2ccccc2)[nH]c2ccccc12	none (no result: TPT1 inh)
CCOC(=O)c1cc2c(=O)c3ccccc3oc2nc1C	Rev-erbA mod 53.1 | NR1D1 mod conf 44.0 | RORg counter inactive
O=C(Nc1nc(=O)c2ccccc2s1)c1ccc(Cl)cc1	Rev-erbA mod 78 | NR1D1 mod conf 107 | RORg counter inactive
CCOC(=O)c1sc(NC(=O)c2cc3ccccc3o2)nc1C	Rev-erbA mod 30.1 | NR1D1 mod conf inactive
Nn1c(SCC(=O)NC2CCCCC2)nnc1-c1n[nH]c2c1CCC2	none (no result: CSN inh, TPT1 inh, HNF4A DNA FP)
Cc1cc(Br)ccc1NC(=O)c1sc2ncnc(N3CCN(c4ccccn4)CC3)c2c1C	Rev-erbA mod 69 | NR1D1 mod conf inactive
Cn1c(SCC(=O)NC(C)(C)C)nnc1-c1cccc(NC(=O)c2ccccc2F)c1	none
CC(COc1ccc(OC(F)(F)F)cc1)CN1CCC(C(O)(c2ccccc2)c2ccccc2)CC1 (centres undefined)	none (no result: CSN inh, TPT1 inh, HNF4A DNA FP)
CCCCCCc1cc2cc(S(=O)(=O)c3ccc(Cl)cc3)c(=O)oc2cc1O	none
Cc1sc2nc(SCC(=O)NCc3ccco3)n(CCc3ccccc3)c(=O)c2c1C	Rev-erbA mod 61.2 | NR1D1 mod conf 61.8 | RORg counter inactive
CCCC1CCC2(CC1)CCC2OC(=S)NCc1ccc(Cl)cc1 (centres undefined)	none (no result: CSN inh, TPT1 inh, HNF4A DNA FP)
COc1ccc(C(=O)NC(C)C2CC3CCC2C3)cc1 (centres undefined)	none
COc1ccc(CNC(=O)C2CCCN(S(=O)(=O)c3ccc(-n4cnnn4)cc3)C2)cc1 (centres undefined)	none
COc1cccc(-n2nnc3c(=O)n(CC(=O)Nc4ccccc4C)cnc32)c1	Rev-erbA mod 23 | NR1D1 mod conf inactive
O=C(Cn1sc2ccccc2c1=O)Nc1ccccc1	Rev-erbA mod 15.2 (no result: TPT1 inh) | NR1D1 mod conf inactive
COc1ccnc(N2CCN(c3cccc(C(F)(F)F)c3)CC2)c1C#N	Rev-erbA mod 28.1 | NR1D1 mod conf inactive
CS(=O)(=O)N1CCN(c2ccc([N+](=O)[O-])c(NCc3ccccc3)c2)CC1	none
Cc1cc(C)c2c(=O)[nH]c(=O)n(Cc3ccccc3)c2n1	Rev-erbA mod 23 | NR1D1 mod conf inactive
COc1ccc(-n2cc(C(=O)c3cc4ccccc4oc3=O)c(C(C)=O)n2)cc1	Rev-erbA mod 23 | NR1D1 mod conf inactive
O=c1c2sc3nc(N4CCOCC4)c4c(c3c2ncn1C(c1ccccc1)c1ccccc1)CCCC4	Rev-erbA mod 29.6 (no result: TPT1 inh) | NR1D1 mod conf 26.8
O=C(CCS(=O)(=O)c1ccccc1)Nc1ccc(F)cc1Cl	none (no result: CSN inh, TPT1 inh, HNF4A DNA FP)
C[C@@H]1NS(=O)(=O)c2ccc(F)cc2O[C@@H]1c1ccccc1	none (no result: CSN inh, TPT1 inh, HNF4A DNA FP)
COc1ccc(NC(=O)c2sc3ncnc(N4CCN(c5ccccn5)CC4)c3c2C)cc1Cl	Rev-erbA mod 28 | NR1D1 mod conf 20
CSc1ccc(/C=C(\C#N)C(=O)Nc2cccc(C)c2)cc1	Rev-erbA mod 22.4 | NR1D1 mod conf inactive
COC(=O)c1sc2nc(SCc3cccc(Cl)c3)n(N)c(=O)c2c1C	none
O=C1CCCC2=C1C1(CCCC1)N=C(Nc1nc3ccccc3o1)N2	Rev-erbA mod 21! (no result: TPT1 inh) | NR1D1 mod conf inactive
COC(=O)[C@]12C[C@H](CC(=O)NCc3ccc(C)o3)C(=O)N(Cc3ccccc3)C1=C[C@H](C(C)C)O[C@@H]2C1CC1	none (no result: CSN inh, TPT1 inh, HNF4A DNA FP)
CCCNC(=O)C(Cc1ccc(OC)cc1)NC(=O)c1ccc(Cl)cc1 (centres undefined)	none (no result: TPT1 inh)
COc1ccc(NC(=O)NNC(=O)c2cc3ccccc3cc2O)cc1	Rev-erbA mod 45.5 | NR1D1 mod conf 29.6 | RORg counter inactive
N#Cc1ccc(Cn2nnc(-c3ccc(N4CCOCC4)cc3)n2)cc1	none (no result: CSN inh, TPT1 inh, HNF4A DNA FP)
COc1ccc(/C=C2\SC(=S)N(CCC(=O)Nc3ccccc3C(=O)O)C2=O)cc1	none
O=C(Cc1ccccc1)Nc1nc2ccccc2s1	none
CCOc1ccc(CCNC(=O)c2cc3sccc3n2Cc2cccc(C)c2)cc1OCC	none (no result: CSN inh, TPT1 inh, HNF4A DNA FP)
CCn1cc(C(=O)OCC(=O)Nc2c(C)n(C)n(-c3ccccc3)c2=O)c(=O)c2ccc(C)nc21	none (no result: Rev-erbA mod)
Cc1c(C(=O)NC2CCCCC2)sc2ncnc(N3CCN(c4ccccc4)CC3)c12	Rev-erbA mod 39 | NR1D1 mod conf inactive
COc1ccc(C=C(C#N)C(=O)c2ccccc2)cc1	none (no result: TPT1 inh)
CCN1C(=O)[C@H]2[C@@H](c3ccc(-c4cc(C(C)=O)cs4)cc3)N3CCCC[C@@]3(C(=O)OC)[C@H]2C1=O	Rev-erbA mod 30 | NR1D1 mod conf 21
Cc1ccc(-n2nc(C(=O)c3ccccc3)n3c(=O)cc(-c4ccccc4)nc23)cc1	Rev-erbA mod 49 | NR1D1 mod conf inactive
COc1ccc2nc(Nc3nc(CSc4ccc(C)cc4)cc(=O)[nH]3)nc(C)c2c1	none
O=C(Nc1nc(=O)c2ccccc2s1)c1ccc(F)cc1	Rev-erbA mod 79 | NR1D1 mod conf 70 | RORg counter inactive
Cc1ccc(N=C2NC(=O)/C(=C/c3cccn3C)S2)cc1C	none
C=CCNC(=O)Cn1nnc(-c2ccc(-c3ccc(OC)cc3)cc2)n1	Rev-erbA mod 39.3 | NR1D1 mod conf inactive
COc1cc2c(cc1OC)C1(Nc3c-2c(C)nn3-c2ccccc2)C(=O)Nc2ccccc21 (centres undefined)	Rev-erbA mod 18.3 | NR1D1 mod conf inactive
Cc1ccc(/C(=N/Nc2ncnc3ccccc23)C(=O)O)cc1	none
O=C(OCCN1C(=O)c2ccccc2C1=O)c1cc(S(=O)(=O)N2CCOCC2)ccc1Cl	none
CCn1cc(C(=O)OCC(=O)Nc2cccc(Cl)c2Cl)c(=O)c2ccc(C)nc21	Rev-erbA mod 43 | NR1D1 mod conf 19
Cc1ccccc1NC(=O)CSc1nnc(-c2ccccc2)n1-c1ccccc1	Rev-erbA mod 37 | NR1D1 mod conf 21
